Results from ChEMBL document CHEMBL1141207, “Novel cell-penetrating alpha-keto-amide calpain inhibitors as potential treatment for muscular dystrophy” (Bioorg Med Chem Lett, 2005).

Experiments:
[1] = target: T1, Calpain-1 catalytic subunit (Sus scrofa, UniProt P35750); test: Inhibitory activity against porcine calpain I using Suc-Leu-Tyr-AMC fluorogenic substrate
T1 sequence (P35750 whole entry): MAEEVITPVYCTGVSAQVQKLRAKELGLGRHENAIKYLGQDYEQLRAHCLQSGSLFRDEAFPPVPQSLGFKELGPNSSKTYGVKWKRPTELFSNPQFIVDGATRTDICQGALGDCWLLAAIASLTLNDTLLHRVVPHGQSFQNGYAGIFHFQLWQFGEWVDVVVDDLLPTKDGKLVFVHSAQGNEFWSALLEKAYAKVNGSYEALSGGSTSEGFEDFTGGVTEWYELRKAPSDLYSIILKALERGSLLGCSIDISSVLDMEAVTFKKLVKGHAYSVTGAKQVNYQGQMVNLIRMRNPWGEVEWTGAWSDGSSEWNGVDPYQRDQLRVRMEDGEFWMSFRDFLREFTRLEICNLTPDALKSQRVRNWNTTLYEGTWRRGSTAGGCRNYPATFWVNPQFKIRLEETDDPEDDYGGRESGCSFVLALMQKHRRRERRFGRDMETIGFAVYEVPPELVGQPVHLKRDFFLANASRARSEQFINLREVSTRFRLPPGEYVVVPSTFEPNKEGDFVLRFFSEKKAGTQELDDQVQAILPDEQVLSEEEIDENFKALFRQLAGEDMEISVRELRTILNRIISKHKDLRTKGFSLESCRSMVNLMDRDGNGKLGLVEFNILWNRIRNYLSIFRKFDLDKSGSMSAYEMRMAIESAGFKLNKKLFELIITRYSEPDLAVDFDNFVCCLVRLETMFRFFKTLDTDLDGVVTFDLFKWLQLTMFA
Summary of the method: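 Purified porcine calpain I, cell-free; hydrolysis of fluorogenic Suc-Leu-Tyr-AMC followed as fluorescence increase over 30 min (ex 360 nm, em 440 nm); IC50 values are means of triplicates.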

[2] = Inhibition of calpain I in C2C12 myoblasts loaded with Suc-Leu-Tyr-AMC; assay type: functional, Mus musculus
Summary of the method: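 Cultured C2C12 myoblasts loaded with fluorogenic Suc-Leu-Tyr-AMC before the experiment; cellular calpain activated with Ca2+-ionophore Br-A-23187, then substrate hydrolysis by cellular calpain measured by fluorescence; IC50 values are means of triplicates.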

IC50 [1] [nM] | IC50 [2] [nM] | Structure (SMILES)
40 | 30000 | CCNC(=O)C(=O)[C@H](Cc1ccc(Cl)cc1)NC(=O)[C@@H](NC(=O)CCNC(=O)CCCCC1CCSS1)C(C)C (some centres not stated)
> 1000 |  | CCNC(=O)C(=O)[C@@H](NC(=O)[C@@H](NC(=O)CCCCC1CCSS1)C(C)C)C(c1ccccc1)c1ccccc1 (some centres not stated)
150 | 2500 | CCNC(=O)C(=O)[C@H](Cc1ccc(O)cc1)NC(=O)[C@@H](NC(=O)CCCCC1CCSS1)C(C)C (some centres not stated)
200 | 1100 | CCNC(=O)C(=O)[C@H](Cc1ccc(C(F)(F)F)cc1)NC(=O)[C@@H](NC(=O)CCCCC1CCSS1)C(C)C (some centres not stated)
100 | 6000 | CCNC(=O)C(=O)[C@H](Cc1cccs1)NC(=O)[C@@H](NC(=O)CCCCC1CCSS1)C(C)C (some centres not stated)
500 | 250 | CCNC(=O)C(=O)[C@H](CC(C)C)NC(=O)[C@@H](NC(=O)CCCCC1CCSS1)C(C)C (some centres not stated)
180 | 9000 | CCNC(=O)C(=O)[C@H](Cc1ccc(Br)cc1)NC(=O)[C@@H](NC(=O)CCCCC1CCSS1)C(C)CC (some centres not stated)
100 | 2500 | CCNC(=O)C(=O)[C@H](Cc1ccc(F)cc1)NC(=O)[C@@H](NC(=O)CCCCC1CCSS1)C(C)C (some centres not stated)
120 | 220 | CCNC(=O)C(=O)[C@H](Cc1ccc(OC)cc1)NC(=O)[C@@H](NC(=O)CCCCC1CCSS1)C(C)C (some centres not stated)
100 | 40000 | CCNC(=O)C(=O)[C@H](Cc1ccc(Cl)cc1Cl)NC(=O)[C@@H](NC(=O)CCCCC1CCSS1)C(C)C (some centres not stated)
80 | 10000 | CCNC(=O)C(=O)[C@H](Cc1ccc(Cl)c(Cl)c1)NC(=O)[C@@H](NC(=O)CCCCC1CCSS1)C(C)C (some centres not stated)
400 | 1800 | CCNC(=O)C(=O)[C@H](Cc1ccc(C(C)(C)C)cc1)NC(=O)[C@@H](NC(=O)CCCCC1CCSS1)C(C)C (some centres not stated)
400 | 2000 | CCNC(=O)C(=O)[C@@H](NC(=O)[C@@H](NC(=O)CCCCC1CCSS1)C(C)C)c1ccccc1 (some centres not stated)
100 | 700 | CCNC(=O)C(=O)[C@H](Cc1ccc(F)c(F)c1)NC(=O)[C@@H](NC(=O)CCCCC1CCSS1)C(C)C (some centres not stated)
> 1000 | > 10000 | CCNC(=O)C(=O)[C@H](CCc1ccccc1)NC(=O)[C@@H](NC(=O)CCCCC1CCSS1)C(C)C (some centres not stated)
100 | 15000 | CCNC(=O)C(=O)[C@H](Cc1cccc(C(F)(F)F)c1)NC(=O)[C@@H](NC(=O)CCCCC1CCSS1)C(C)C (some centres not stated)
120 | 5000 | CCNC(=O)C(=O)[C@H](Cc1ccc(C#N)cc1)NC(=O)[C@@H](NC(=O)CCCCC1CCSS1)C(C)C (some centres not stated)
70 | 350 | CCNC(=O)C(=O)[C@H](Cc1ccc(C)cc1)NC(=O)[C@@H](NC(=O)CCCCC1CCSS1)C(C)C (some centres not stated)
30 | 1000 | CCNC(=O)C(=O)[C@H](Cc1ccc(Cl)cc1)NC(=O)[C@@H](NC(=O)CNC(=O)CCCCC1CCSS1)C(C)C (some centres not stated)
100 | 20000 | CCNC(=O)C(=O)[C@H](Cc1ccc(Cl)cc1)NC(=O)[C@@H](NC(=O)CCCCNC(=O)CCCCC1CCSS1)C(C)C (some centres not stated)
80 | 3500 | CCNC(=O)C(=O)[C@H](Cc1ccccc1)NC(=O)[C@@H](NC(=O)CCCCC1CCSS1)C(C)C (some centres not stated)

Continued, compound first:

Structure (SMILES) | IC50 [1] [nM] | IC50 [2] [nM]
CC(C)C[C@H](NC(=O)CCCCC1CCSS1)C(=O)NC(Cc1ccc(Br)cc1)C(=O)C(=O)N1CCOCC1 (some centres not stated) | > 1000 | 
CC(C)C[C@H](NC(=O)CCCCC1CCSS1)C(=O)NC(Cc1ccc(Br)cc1)C(=O)C(=O)O (some centres not stated) | 50 | 5000
CCNC(=O)C(=O)[C@H](Cc1ccc(Br)cc1)NC(=O)[C@@H](NC(=O)CCCCC1CCSS1)C1CCCCC1 (some centres not stated) | > 1000 | 
CCNC(=O)C(=O)[C@H](Cc1ccc(Cl)cc1)NC(=O)[C@@H](NC(=O)CCCCc1ccccc1)C(C)C | 60 | 1500
CCNC(=O)C(=O)[C@H](Cc1ccc(Cl)cc1)NC(=O)[C@@H](NC(=O)CCCC[C@@H]1SC[C@@H]2NC(=O)N[C@@H]21)C(C)C | 100 | 5000
CCNC(=O)C(=O)[C@H](Cc1ccc(Cl)cc1)NC(=O)[C@H](CC(C)(C)C)NC(=O)CCCCC1CCSS1 (some centres not stated) | 100 | 3500
CC(C)C[C@H](NC(=O)CCCCC1CCSS1)C(=O)NC(Cc1ccc(Br)cc1)C(=O)C(=O)NCCc1ccccn1 (some centres not stated) | 230 | 800
CC(C)C[C@H](NC(=O)CCCCC1CCSS1)C(=O)NC(Cc1ccc(Br)cc1)C(=O)C(=O)NC(C)(C)C (some centres not stated) | > 1000 | 
CCOC(=O)C(=O)C(Cc1ccc(Br)cc1)NC(=O)[C@H](CC(C)C)NC(=O)CCCCC1CCSS1 (some centres not stated) | > 10000 | 4500
CCNC(=O)C(=O)[C@H](Cc1ccc(Br)cc1)NC(=O)[C@H](CC(C)C)NC(=O)CCCCC1CCSS1 (some centres not stated) | 24 | 400
CCCCCCCCCCCC(=O)N[C@H](C(=O)N[C@@H](Cc1ccc(Cl)cc1)C(=O)C(=O)NCC)C(C)C | > 1000 | 
CCNC(=O)C(=O)[C@H](CC1CCCCC1)NC(=O)[C@@H](NC(=O)CCCCC1CCSS1)C(C)C (some centres not stated) | 250 | 3000
CCNC(=O)C(=O)[C@@H](Cc1ccc(Br)cc1)NC(=O)[C@H](CC(C)C)NC(=O)CCCCC1CCSS1 (some centres not stated) | 39 | 400
CCNC(=O)C(=O)[C@H](Cc1ccc(Cl)cc1)NC(=O)[C@@H](NC(=O)CCC1CCCS1)C(C)C (some centres not stated) | 100 | 3200
CCNC(=O)C(=O)[C@H](Cc1ccc(Cl)cc1)NC(=O)[C@@H](NC(=O)CCCCC1CCSS1)C(C)(C)C (some centres not stated) | > 1000 | 
CCNC(=O)C(=O)[C@H](Cc1ccc(Cl)cc1)NC(=O)[C@@H](NC(=O)OCc1ccccc1)C(C)C | 90 | 15000
CC(C)C[C@H](NC(=O)CCCCC1CCSS1)C(=O)NC(Cc1ccc(Br)cc1)C(=O)C(=O)NC1CCCCC1 (some centres not stated) | 70 | 280
CCNC(=O)C(=O)[C@H](Cc1ccc(Cl)cc1)NC(=O)[C@@H](NC(=O)CCCC1CCCS1)C(C)C (some centres not stated) | 120 | 2000
CCNC(=O)C(=O)[C@H](Cc1ccc(Cl)cc1)NC(=O)[C@@H](NC(=O)CCCCC1CCCS1)C(C)C (some centres not stated) | 100 | 400
CC(C)C[C@H](NC(=O)CCCCC1CCSS1)C(=O)NC(Cc1ccc(Br)cc1)C(=O)C(N)=O (some centres not stated) | 20 | 250
CCNC(=O)C(=O)[C@H](Cc1ccc(Cl)cc1)NC(=O)[C@@H](NC(=O)CCCCC1CCS[S+]1[O-])C(C)C (some centres not stated) | 80 | 6000
CC(C)C[C@H](NC(=O)CCCCC1CCSS1)C(=O)NC(Cc1ccc(Br)cc1)C(=O)C(=O)NCCCN1CCOCC1 (some centres not stated) | 120 | 1000
CCCCc1ccc(C(=O)N[C@H](C(=O)N[C@@H](Cc2ccc(Cl)cc2)C(=O)C(=O)NCC)C(C)C)cc1 | 150 | 25000
